ChEMBL document CHEMBL1130289, “Polyanion inhibitors of human immunodeficiency virus and other viruses. 5. Telomerized anionic surfactants derived from amino acids” (J Med Chem, 1997)

How the values were obtained:
[1] = test system: Human immunodeficiency virus 1; assay: Inhibitory concentration required to inhibit HIV-induced cytopathicity in CEM-4 cells by 50% based in the MTT assay; format: functional, organism-based; details: Human immunodeficiency virus 1, CEM-4
CEM-4 = assay: Cytotoxic concentration required to reduce the viability of uninfected cells by 50% after 5 days of incubation in the presence on CEM-4 cells.; format: functional; details: Homo sapiens, CEM-4, 120 h
Method in brief: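 Uninfected CEM-4 cells were incubated with compound for 5 days. CC50 is the concentration that reduced viability by 50%. Values average at least two separate experiments.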

[2] = test system: Human immunodeficiency virus 1; assay: Inhibitory concentration required to inhibit HIV-induced cytopathicity in CEM-4 cells by 50% based in the MTT assay; Not active; format: functional, organism-based
[3] = test system: Vesicular stomatitis virus; assay: Concentration required to inhibit vesicular stomatitis induced cytopathicity in E6SM cells by 50%; format: functional, organism-based
Vero = assay: Minimum cytotoxic concentration required to cause a microscopically detectable alteration of normal cell morphology in Vero cells; format: functional, Chlorocebus sabaeus
Method in brief: (§1)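 Uninfected E6SM, HeLa or Vero cells were exposed to compound and examined by microscopy. MCC is the lowest concentration causing a detectable alteration of normal cell morphology.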

[4] = test system: Human immunodeficiency virus 1; assay: Concentration required to inhibit by 50% syncytium formation between MOLT-4 cells and HIV-1(IIIB); format: functional, organism-based; details: Human immunodeficiency virus 1, MOLT-4
Method in brief: (§2)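 Uninfected MOLT-4 cells were co-cultured with HUT-78 cells chronically infected with HIV-1 (IIIB) or HIV-2 (ROD), in the presence of compound. The end point was syncytium formation, and IC50 is the concentration giving 50% inhibition. Values are means of two separate experiments.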

E6SM = assay: Minimum cytotoxic concentration required to cause a microscopically detectable alteration of normal cell morphology in E6SM cells; format: functional, Homo sapiens; method in brief: as §1
Human alphaherpesvirus 1 [5] = assay: Concentration required to inhibit HSV-1(KOS) induced cytopathicity in E6SM cells by 50%; details: Human alphaherpesvirus 1, E6SM
Semliki Forest virus = assay: Concentration required to inhibit forest induced cytopathicity in Vero cells by 50%; format: functional, organism-based
Method in brief: (§3)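 Virus was added to the cell monolayers in the presence of compound. Incubation continued until the viral cytopathic effect was scored. IC50 is the concentration that reduced virus-induced cytopathicity by 50%.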

[6] = test system: Human immunodeficiency virus 2; assay: Concentration required to inhibit by 50% syncytium formation between MOLT-4 cells and HIV-2 (ROD) infected HUT-78 cells; format: functional, organism-based; details: Human immunodeficiency virus 2, MOLT-4; method in brief: as §2
[7] = test system: Human immunodeficiency virus 2; assay: Concentration required to inhibit HIV-2 induced cytopathicity in MT-4 cells by 50%; format: functional, organism-based; details: Human immunodeficiency virus 2, MT4
Method in brief: (§4)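 MT-4 cells were infected with HIV-1 (strain HTLV-IIIB/LAI) or HIV-2 (strain LAV-2 ROD) and exposed to compound. IC50 is the concentration that inhibited HIV-induced cytopathicity by 50%. Values are means of two separate experiments.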

Human alphaherpesvirus 1 [8] = assay: Concentration required to inhibit HSV-1 TK-(B2006) induced cytopathicity in E6SM cells by 50%; details: Human alphaherpesvirus 1, E6SM
Vaccinia virus = assay: Concentration required to inhibit Vaccinia induced cytopathicity in E6SM cells by 50%; format: functional, organism-based; details: Orthopoxvirus vaccinia
Human alphaherpesvirus 2 = assay: Concentration required to inhibit HSV-2(G) induced cytopathicity in E6SM cells by 50%; details: Human alphaherpesvirus 2, E6SM
[9] = test system: Human immunodeficiency virus 1; assay: Concentration required to inhibit HIV-1 induced cytopathicity in MT-4 cells by 50%; format: functional, organism-based; details: Human immunodeficiency virus 1, MT4; method in brief: as §4
MT4 = assay: Concentration required to reduce the viability of mock-infected MT-4 cells by 50%; format: functional; details: Homo sapiens
Method in brief: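 Mock-infected MT-4 cells were exposed to compound. CC50 is the concentration that reduced cell viability by 50%. Values are means of two separate experiments.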

Sindbis virus = assay: Concentration required to inhibit Sindbis induced cytopathicity in Vero cells by 50%; format: functional, organism-based; method in brief: as §3
[10] = test system: Mammalian orthoreovirus 1; assay: Concentration required to inhibit reovirus-1 induced cytopathicity in Vero cells by 50%; format: functional, organism-based; details: Mammalian orthoreovirus 1, Vero; method in brief: as §3
Human betaherpesvirus 5 [11] = assay: Concentration required to inhibit HCMV(Davis) induced cytopathicity in HEL cells by 50%; format: functional, organism-based; details: Human betaherpesvirus 5, HEL; method in brief: as §3
HeLa = assay: Minimum cytotoxic concentration required to cause a microscopically detectable alteration of normal cell morphology in HeLa cells; format: functional, Homo sapiens; method in brief: as §1
HEL = assay: Minimum cytotoxic concentration required to cause a microscopically detectable alteration of normal cell morphology in HEL cells; format: functional, Homo sapiens
Junin virus = assay: Concentration required to inhibit Junin induced cytopathicity in Vero cells by 50%; format: functional, organism-based; details: Mammarenavirus juninense
Poliovirus 1 = assay: Concentration required to inhibit Polio-1 induced cytopathicity in HeLa cells by 50%; format: functional, organism-based; details: Enterovirus C
Human betaherpesvirus 5 [12] = assay: Concentration required to inhibit HCMV(AD169) induced cytopathicity in HEL cells by 50%; format: functional, organism-based; details: Human betaherpesvirus 5, HEL; method in brief: as §3
Tacaribe virus = assay: Concentration required to inhibit Tacaribe induced cytopathicity in Vero cells by 50%; format: functional, cell-based; details: Mammarenavirus tacaribeense
Human respirovirus 3 = assay: Concentration required to inhibit parainfluenza-3 induced cytopathicity in Vero cells by 50%; format: functional, organism-based; details: Human respirovirus 3, Vero; method in brief: as §3
Coxsackievirus = assay: Concentration required to inhibit Coxsackie induced cytopathicity in HeLa cells by 50%; format: functional, organism-based; method in brief: as §3

CCCCCCCCCCCCSCCCCCCCCCCCCCCC(=O)NCCCCCCCCCCC(=O)NC(CCC(=O)[O-])C(=O)O.[Na+] (stereo not given)
IC50 [1]: 12 µg/mL | CC50 (CEM-4): > 100 µg/mL

CCCCCCCCCCCCSCCCCC(=O)NCCCCCCCCCCC(=O)NC(CCC(=O)[O-])C(=O)O.[Na+] (stereo not given)
IC50 [2]: Not Active | CC50 (CEM-4): > 100 µg/mL

CCCCCCCCCCCCSCCCCCCC(=O)NCCCCCCCCCCC(=O)NCC(=O)[O-].[Na+]
IC50 [2]: Not Active | CC50 (CEM-4): 118 µg/mL

CCCCCCCCCCCCSCCCCCCCCCCCCCCCCCCCCC(=O)N(CC)CCCCCCCCCCC(=O)NC(CCC(=O)[O-])C(=O)O.[Na+] (stereo not given)
IC50 [1]: 46 µg/mL | CC50 (CEM-4): > 300 µg/mL

CCCCCCCCCCCCSCCCCCCC(=O)N(CC)CCCCCCCCCCC(=O)NC(CCC(=O)[O-])C(=O)O.[Na+] (stereo not given)
IC50 [1]: 21 µg/mL | CC50 (CEM-4): > 100 µg/mL

CCCCCCCCCCCCSCCCCCCCCC(=O)NCCCCCCCCCCC(=O)[O-].[Na+]
IC50 [2]: Not Active | CC50 (CEM-4): 29 µg/mL

CCCCCCCCCCCCSCCCCCCCCCCCCCCCCCCCCCCCCCCC(=O)N(C)CCCCCCCCCCC(=O)[O-].[Na+]
IC50 [2]: Not Active | CC50 (CEM-4): > 200 µg/mL

CCCCCCCCCCCCSCCCCCCCCCCCCCCCCCCCCCCCCCCCCCCCCCCCCCCCCC(=O)NCCCCCCCCCCC(=O)[O-].[Na+]
IC50 [3]: > 100 µg/mL | MMC (Vero): >200 µg/mL | IC50 [4]: 30 µg/mL | MMC (E6SM): 200 µg/mL | IC50 (Human alphaherpesvirus 1 [5]): > 100 µg/mL | IC50 (Semliki Forest virus): > 200 µg/mL | IC50 [6]: 50 µg/mL | IC50 [7]: 1.3 µg/mL | IC50 (Human alphaherpesvirus 1 [8]): > 100 µg/mL | IC50 (Vaccinia virus): > 100 µg/mL | IC50 (Human alphaherpesvirus 2): 20 µg/mL | IC50 [9]: 5 µg/mL | CC50 (MT4): > 250 µg/mL | IC50 (Sindbis virus): > 200 µg/mL | IC50 [10]: > 200 µg/mL | IC50 (Human betaherpesvirus 5 [11]): 15 µg/mL | MMC (HeLa): >200 µg/mL | MMC (HEL): >50 µg/mL | IC50 (Junin virus): > 50 µg/mL | IC50 [2]: Not Active | IC50 (Poliovirus 1): > 200 µg/mL | IC50 (Human betaherpesvirus 5 [12]): 40 µg/mL | CC50 (CEM-4): > 50 µg/mL | IC50 (Tacaribe virus): > 50 µg/mL | IC50 (Human respirovirus 3): > 200 µg/mL | IC50 (Coxsackievirus): > 200 µg/mL

CCCCCCCCCCCCSCCCCCCCCCCCCCCCCCCC(=O)N(C)CCCCCCCCCCC(=O)[O-].[Na+]
IC50 [2]: Not Active | CC50 (CEM-4): > 200 µg/mL

CCCCCCCCCCCCSCCCCCCCCCCCCCCCCC(=O)N(CC)CCCCCCCCCCC(=O)NCCC(=O)[O-].[Na+]
IC50 [2]: Not Active | CC50 (CEM-4): > 100 µg/mL

CCCCCCCCCCCCSCCCCCCCCCCCCCCCCCCCCCCCCCCCCCCCCCCC(=O)N(CC)CCCCCCCCCCC(=O)NC(CCC(=O)[O-])C(=O)O.[Na+] (stereo not given)
IC50 [1]: 25 µg/mL | CC50 (CEM-4): > 300 µg/mL

CCCCCCCCCCCCSCCCCCCCCCCCCCCCCCCCCCCCCCCCCCCC(=O)NCCCCCCCCCCC(=O)NC(CCC(=O)[O-])C(=O)O.[Na+] (stereo not given)
IC50 [1]: 15 µg/mL | CC50 (CEM-4): > 100 µg/mL

CCCCCCCCCCCCSCCCCCCCCCCC(=O)N(CC)CCCCCCCCCCC(=O)NCCC(=O)[O-].[Na+]
IC50 [3]: > 200 µg/mL | MMC (Vero): >200 µg/mL | IC50 [4]: 30 µg/mL | IC50 (Human alphaherpesvirus 1 [5]): 70 µg/mL | IC50 (Semliki Forest virus): > 200 µg/mL | IC50 [6]: 30 µg/mL | IC50 [7]: 30 µg/mL | IC50 (Human alphaherpesvirus 1 [8]): 150 µg/mL | IC50 (Vaccinia virus): > 200 µg/mL | IC50 (Human alphaherpesvirus 2): 20 µg/mL | IC50 [9]: 13 µg/mL | CC50 (MT4): > 250 µg/mL | IC50 (Sindbis virus): > 200 µg/mL | IC50 [10]: > 200 µg/mL | IC50 (Human betaherpesvirus 5 [11]): 20 µg/mL | MMC (HeLa): >200 µg/mL | MMC (HEL): >50 µg/mL | IC50 (Junin virus): > 50 µg/mL | IC50 [2]: Not Active | IC50 (Poliovirus 1): > 200 µg/mL | IC50 (Human betaherpesvirus 5 [12]): 50 µg/mL | CC50 (CEM-4): 50 µg/mL | IC50 (Tacaribe virus): > 50 µg/mL | IC50 (Human respirovirus 3): > 200 µg/mL | IC50 (Coxsackievirus): > 200 µg/mL

CCCCCCCCCCCCSCCCCCCCCCCC(=O)NCCCCCCCCCCC(=O)NC(CCC(=O)[O-])C(=O)O.[Na+] (stereo not given)
IC50 [1]: 11 µg/mL | CC50 (CEM-4): > 100 µg/mL
